From ChEMBL document CHEMBL1135663, “Probing opioid receptor interactions with azacycloalkane amino acids. Synthesis of a potent and selective ORL1 antagonist” (J Med Chem, 2002)
Values joined by “and” are separate entries in the source; they are usually repeats but may differ in a detail not shown here. Identical values can stand only once.

How the values were obtained:
[1] = biological target: Delta-type opioid receptor (Homo sapiens, UniProt P41143); assay: Binding affinity for opioid receptor type, human Opioid receptor delta 1 expressed in membrane homogenates of COS-1 or CHO cells; assay type: cell-based
Sequence of Delta-type opioid receptor (P41143 whole entry): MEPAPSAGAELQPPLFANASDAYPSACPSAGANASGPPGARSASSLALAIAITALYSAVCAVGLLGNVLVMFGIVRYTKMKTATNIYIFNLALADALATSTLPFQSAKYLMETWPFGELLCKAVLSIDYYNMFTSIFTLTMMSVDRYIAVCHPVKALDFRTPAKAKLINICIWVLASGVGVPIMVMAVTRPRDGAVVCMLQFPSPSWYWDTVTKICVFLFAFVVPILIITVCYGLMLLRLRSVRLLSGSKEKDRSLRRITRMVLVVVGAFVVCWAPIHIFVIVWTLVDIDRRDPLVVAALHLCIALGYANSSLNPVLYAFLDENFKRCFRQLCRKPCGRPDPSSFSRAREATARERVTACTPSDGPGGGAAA

Nociceptin receptor [2] = biological target: T1, Nociceptin receptor (Homo sapiens, UniProt P41146); assay: Binding affinity for opioid receptor like type, human Opioid receptor like 1 expressed in membrane homogenates of COS-1 or CHO cells; assay type: cell-based
T1 sequence (P41146 whole entry): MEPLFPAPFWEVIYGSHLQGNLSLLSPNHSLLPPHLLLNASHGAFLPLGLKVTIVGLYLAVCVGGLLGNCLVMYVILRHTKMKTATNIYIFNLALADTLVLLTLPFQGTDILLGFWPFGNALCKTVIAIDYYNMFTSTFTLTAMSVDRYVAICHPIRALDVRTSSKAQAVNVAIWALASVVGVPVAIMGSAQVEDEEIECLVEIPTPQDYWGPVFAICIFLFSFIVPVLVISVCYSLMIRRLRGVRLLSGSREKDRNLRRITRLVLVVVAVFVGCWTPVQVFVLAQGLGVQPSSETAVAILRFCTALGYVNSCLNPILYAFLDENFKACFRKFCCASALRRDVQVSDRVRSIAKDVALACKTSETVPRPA

Mu-type opioid receptor [3] = biological target: T2, Mu-type opioid receptor (Homo sapiens, UniProt P35372); assay: Binding affinity for opioid receptor type, human Opioid receptor mu 1 expressed in membrane homogenates of COS-1 or CHO cells; assay type: cell-based
T2 sequence (P35372 whole entry): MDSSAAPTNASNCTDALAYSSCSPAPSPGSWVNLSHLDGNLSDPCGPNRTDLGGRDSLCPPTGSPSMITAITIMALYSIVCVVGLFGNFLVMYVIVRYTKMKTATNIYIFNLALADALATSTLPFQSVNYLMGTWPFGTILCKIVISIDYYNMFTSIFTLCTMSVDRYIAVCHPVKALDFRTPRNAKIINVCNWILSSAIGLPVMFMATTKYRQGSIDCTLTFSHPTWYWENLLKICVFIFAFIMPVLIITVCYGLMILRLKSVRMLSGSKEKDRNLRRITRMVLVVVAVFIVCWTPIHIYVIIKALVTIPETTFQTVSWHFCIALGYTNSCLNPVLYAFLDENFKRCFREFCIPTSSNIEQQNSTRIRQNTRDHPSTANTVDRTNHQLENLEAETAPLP

[4] = biological target: T3, Kappa-type opioid receptor (Homo sapiens, UniProt P41145); assay: Binding affinity for opioid receptor type, human Opioid receptor kappa 1 expressed in membrane homogenates of COS-1 or CHO cells; assay type: cell-based
T3 sequence (P41145 whole entry): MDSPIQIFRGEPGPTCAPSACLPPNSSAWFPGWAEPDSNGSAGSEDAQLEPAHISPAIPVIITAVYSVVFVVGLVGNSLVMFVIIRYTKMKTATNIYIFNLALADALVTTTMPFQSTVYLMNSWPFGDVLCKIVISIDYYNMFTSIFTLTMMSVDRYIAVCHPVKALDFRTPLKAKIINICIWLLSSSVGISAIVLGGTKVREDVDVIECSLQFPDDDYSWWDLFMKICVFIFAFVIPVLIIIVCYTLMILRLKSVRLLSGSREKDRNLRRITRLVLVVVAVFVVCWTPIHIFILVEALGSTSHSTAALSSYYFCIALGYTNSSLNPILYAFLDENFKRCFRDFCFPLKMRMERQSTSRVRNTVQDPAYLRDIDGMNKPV

Nociceptin receptor [5] = biological target: T1, Nociceptin receptor
Mu-type opioid receptor [6] = biological target: T2, Mu-type opioid receptor; assay: Stimulation of [35S]GTP-gamma-S, binding using COS-human Opioid receptor mu 1 membranes; assay type: functional
How it was run: (§1)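 Agonist-stimulated [35S]GTPγS binding to 5 μg membranes from COS cells transiently expressing human KOR or MOR. Incubation was 1 h at 30 °C with 0.2 nM [35S]GTPγS, GDP and increasing ligand concentrations, giving concentration–response data. Mean ± SEM of at least two separate experiments, each in triplicate.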

[7] = biological target: T3, Kappa-type opioid receptor; assay: Stimulation of [35S]GTP-gamma-S, binding using COS-human Opioid receptor kappa 1 membranes; assay type: functional; how it was run: as §1
Mu-type opioid receptor [8] = biological target: T2, Mu-type opioid receptor; assay: Maximal activation of [35S]GTP-gamma-S, binding using COS-human Opioid receptor mu 1 membranes; assay type: functional
How it was run: (§2)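 Membranes (5 μg) from COS cells transiently transfected with human KOR or MOR, incubated 1 h at 30 °C with 0.2 nM [35S]GTPγS, GDP and increasing ligand concentrations. Maximal activation is given as percentage of basal [35S]GTPγS binding. Mean ± SEM of at least two separate experiments, each in triplicate.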

[9] = biological target: T3, Kappa-type opioid receptor; assay: Maximal activation of [35S]GTP-gamma-S, binding using COS-human Opioid receptor kappa 1 membranes; assay type: functional; how it was run: as §2

Compound | Ki ([1]; cos-1) [nM] | Ki (Nociceptin receptor [2]; cos-1) [nM] | Ki (Mu-type opioid receptor [3]; cos-1) [nM] | Ki ([4]; cos-1) [nM] | Ke (Nociceptin receptor [5]) [nM] | EC50 (Mu-type opioid receptor [6]) [nM] | EC50 [7] [nM] | Activity (Mu-type opioid receptor [8]) [%] | Ki [1] [nM] | Ki (Nociceptin receptor [2]) [nM] | Ki (Mu-type opioid receptor [3]) [nM] | Activity [9] | Ki [4] [nM]
CC(=O)N[C@@H](CCCN=C(N)N)C(=O)N[C@H](CC1CCCCC1)C(=O)N[C@H]1C[C@H]2CCC[C@@H](C(=O)N[C@H](CCCN=C(N)N)C(=O)N[C@H](Cc3ccc(Cl)cc3)C(N)=O)N2C1=O | 10900 | 2130 | 2700 | 1080 |  |  |  |  |  |  |  |  | 
CC(=O)N[C@@H](CCCN=C(N)N)C(=O)NC(CC1CCCCC1)C(=O)N[C@H]1CC[C@@H]2SC[C@H](C(=O)N[C@H](CCCN=C(N)N)C(=O)NC(Cc3ccc(Cl)cc3)C(N)=O)N2C1=O (stereo in doubt) | 222 | 34 | 53 | 78 | 40 |  |  |  |  |  |  |  | 
CC(=O)N[C@@H](CCCNC(=N)N)C(=O)N[C@H](CC1CCCCC1)C(=O)N[C@H]1CC[C@H]2CC[C@@H](C(=O)N[C@H](CCCNC(=N)N)C(=O)N[C@H](Cc3ccc(Cl)cc3)C(N)=O)N2C1=O | 5200 | 44 | 75 | 190 |  | 1400 | > 1000 |  |  |  |  |  | 
CC(=O)N[C@@H](CCCN=C(N)N)C(=O)NC(CC1CCCCC1)C(=O)NC1CC[C@H]2CCC[C@@H](C(=O)N[C@H](CCCN=C(N)N)C(=O)NC(Cc3ccc(Cl)cc3)C(N)=O)N2C1=O (stereo in doubt) |  |  |  |  |  | 2800 | > 1000 | 141 | 7050 | 35 | 496 | 117% | 441
CC(=O)N[C@@H](CCCN=C(N)N)C(=O)N[C@H](CC1CCCCC1)C(=O)N[C@@H](Cc1ccccc1)C(=O)N1[C@H](C(=O)N[C@H](CCCN=C(N)N)C(=O)N[C@H](Cc2ccc(Cl)cc2)C(N)=O)CC[C@@H]1C(C)(C)C |  |  |  |  |  |  |  |  | 2340 | 1700 | 368 |  | 282
CC(=O)N[C@@H](CCCN=C(N)N)C(=O)NC(CC1CCCCC1)C(=O)N[C@H]1CC[C@H]2SC[C@@H](C(=O)N[C@H](CCCN=C(N)N)C(=O)NC(Cc3ccc(Cl)cc3)C(N)=O)N2C1=O (stereo in doubt) |  |  |  |  | 400 |  |  | 207 |  |  |  | 122% and 120% | 
